Our source for the CC50, EC50 and Activity values is ChEMBL document CHEMBL1144182, “Antimicrobial and cytotoxic arylazoenamines. Part III: antiviral activity of selected classes of arylazoenamines” (Bioorg Med Chem, 2008).

The structures appear in SMILES notation. Calls of active or inactive are those of the source. No rule for the calls is given here.

Data set [1] can be described thus: Cytotoxicity against mock-infected human MT4 cells assessed as reduction in cell viability after 96 hrs by MTT assay. The data set is classed as cell-based. In outline: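 Exponentially growing MT-4 cells seeded at 1 × 10^5 cells/mL in RPMI-1640 with 10% FCS, penicillin and streptomycin, with or without serial compound dilutions. Incubated at 37 °C, 5% CO2; viability read by MTT after 96 h. CC50 is the concentration reducing mock-infected cell viability by 50%.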
For orientation: Tetrazolium dyes change colour on reduction, which living cells bring about.

The nature of data set [2]: Cytotoxicity against mock-infected MDBK cells assessed as reduction in cell viability after 96 hrs by MTT assay. The data set is classed as cell-based, Bos taurus. The conditions noted are these: cattle. Put shortly: (§1)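 Cytotoxicity run in parallel with the antiviral assays. MDBK seeded at 6 × 10^5 and BHK at 1 × 10^6 cells/mL in maintenance medium with or without serial compound dilutions. Incubated 48–96 h at 37 °C, 5% CO2, then viability read by MTT. CC50 is the concentration reducing mock-infected cell viability by 50%.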

Data set [3] has as its system Bovine viral diarrhea virus 1. In words: Antiviral activity against BVDV infected in MDBK cells assessed as protection against virus-induced cytopathogenicity after 4 days by MTT assay. The data set is classed as functional, organism-based. Particulars: Bovine viral diarrhea virus isolates and strains, 96 h. Put shortly:
(§2)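 MDBK (BVDV) or BHK-21 (YFV) cells were seeded at 3 × 10^4 or 5 × 10^4 cells/well respectively and grown overnight to confluent monolayers at 37 °C in 5% CO2. Monolayers were infected at m.o.i. 0.01 in serum-free medium. After 1 h, MEM Earle's with 1% FCS was added, with or without serial compound dilutions. After 3–4 days at 37 °C, viability was read by MTT. EC50 was taken as 50% protection from virus-induced cytopathogenicity.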
In general terms: Cytopathic effects are the visible damage that an infection or toxin causes in cultured cells.

Data set [4] can be described thus: Cytotoxicity against mock-infected BHK cells assessed as reduction in cell viability after 96 hrs by MTT assay. Particulars: hamster. It is filed as cell-based, Mesocricetus auratus. Put shortly: as §1
Another data set relates to Yellow fever virus. In words: Antiviral activity against YFV infected in BHK21 cells assessed as protection against virus-induced cytopathogenicity after 4 days by MTT assay. The data set is classed as functional, organism-based. The conditions noted are these: BHK-21, 96 h. In outline:
as §2

Data set [5] is described as follows: Cytotoxicity against mock-infected african green monkey Vero76 cells assessed as reduction in cell viability after 96 hrs by MTT assay. Particulars: chlorocebus sabaeus. It is filed as cell-based, Vero.
A further data set relates to Coxsackievirus B2. The data set can be described thus: Antiviral activity against CVB2 infected in Vero76 cells assessed as reduction in virus plaque formation after 4 days by MTT assay. The data set is classed as functional, organism-based. The conditions noted are these: Enterovirus B, Vero 76, 96 h.
The test system of data set [6] is Respiratory syncytial virus. In words: Antiviral activity against RSV infected in Vero76 cells assessed as reduction in virus plaque formation after 4 days by MTT assay. The data set is classed as functional, organism-based. Particulars: human respiratory syncytial virus, Vero 76, 96 h.
In the next data set the test system is Poliovirus 1. The data set can be described thus: Antiviral activity against Sb1 virus infected in Vero76 cells assessed as reduction in virus plaque formation after 4 days by MTT assay. The data set is classed as functional, organism-based. Particulars: Enterovirus C, Sabin, Vero 76, 96 h.
Data set [7] relates to Human immunodeficiency virus 1. The data set can be described thus: Antiviral activity against HIV1 infected in MT4 cells assessed as virus-induced cytopathogenicity after 4 days. The data set is classed as functional, organism-based.
Another data set relates to Vaccinia virus. The data set can be described thus: Antiviral activity against VV infected in Vero76 cells assessed as reduction in virus plaque formation after 4 days by MTT assay. Particulars: Orthopoxvirus vaccinia; Vero 76. The data set is classed as functional, organism-based.
In data set [8] the test system is Vesicular stomatitis virus. In words: Antiviral activity against VSV infected in Vero76 cells assessed as reduction in virus plaque formation after 4 days by MTT assay. The data set is classed as functional, organism-based. The conditions noted are these: Vero 76.

`C(=C\N1CCN(c2ccccc2)CC1)/N=N/c1ccccc1`: the CC50 at 96 h was found to be 15 µM in data set [1], 5 µM in data set [2], 60 µM in [4] and 50 µM in data set [5]. In addition, the 50% effective concentration (EC50) in [3] is over 5 µM; in the data set with Yellow fever virus, 42 µM; in the data set on Coxsackievirus B2, 5 µM; in data set [6] it was 11 µM; in the data set with Poliovirus 1, over 50 µM. Moreover, the result (in data set [7]; in the data set on Vaccinia virus; in [8]) was inactive.
Regarding `CN1CCC/C1=C\N=N\c1cccc([N+](=O)[O-])c1`, the CC50 at 96 h is 25 µM in data set [1], over 100 µM in data set [2], over 100 µM in data set [4] and over 100 µM in data set [5]. Also, the EC50 was 5.5 µM in [3]; over 100 µM in the data set on Yellow fever virus; over 100 µM in the data set on Coxsackievirus B2; over 100 µM in data set [6]; over 100 µM in the data set on Poliovirus 1. Moreover, the result (in data set [7]; in the data set on Vaccinia virus; in [8]) was inactive.
In the case of `Clc1ccc(/N=N\C2=C3CCCN3CCC2)cc1`, the CC50 at 96 h in data set [1] is over 100 µM; in data set [2] it was 30 µM; in [4] it was 34 µM; in data set [5], 75 µM. Besides, the EC50 in data set [3] is over 30 µM; in the data set with Yellow fever virus, over 34 µM; with Coxsackievirus B2, 10 µM; in data set [6], over 75 µM; in the data set on Poliovirus 1, 20 µM. The result (in data set [7]; in the data set with Vaccinia virus; in data set [8]) was inactive.
For the compound `Clc1ccc(/N=N\C2=C3CCCN3CCC2)cc1Cl`, the CC50 at 96 h in data set [1] is 26 µM; in [2], 67 µM; in [4], 61 µM; in data set [5], over 100 µM. In addition, the EC50 in data set [3] was over 67 µM; with Yellow fever virus it was over 61 µM; with Coxsackievirus B2, 30 µM; in [6], over 100 µM; in the data set on Poliovirus 1 it was 45 µM. Further, the outcome (in data set [7]; with Vaccinia virus; in [8]) was inactive.
With `Cc1ccc(/N=N/C=C2\CCCN2C)cc1`, the CC50 at 96 h in [1], in [2], in data set [4] and in data set [5] was over 100 µM in each case. Further, the EC50 in data set [3] was 20 µM; in the data set on Yellow fever virus, over 100 µM; in the data set on Coxsackievirus B2 it was 60 µM; in data set [6] it was over 100 µM; with Poliovirus 1 it was over 100 µM. For the same compound, the result (in data set [7]; with Vaccinia virus; in data set [8]) was inactive.
Take `CN1C=C(/N=N/c2cc(C(F)(F)F)cc(C(F)(F)F)c2)CCC1`: the CC50 at 96 h is over 100 µM in [1], 64 µM in data set [2], 82 µM in data set [4] and over 100 µM in [5]. For the same compound, the EC50 in data set [3] is over 64 µM; with Yellow fever virus it was over 82 µM; in the data set with Coxsackievirus B2, over 100 µM; in data set [6] it was over 100 µM; in the data set with Poliovirus 1, over 100 µM. Besides, the result (in data set [7]; with Vaccinia virus; in data set [8]) was inactive.
Take `Clc1ccc(/N=N\C2=C3CCCCN3CCC2)cc1`: the CC50 at 96 h in [1] is 42 µM; in data set [2] it was 60 µM; in data set [4] it was 69 µM; in [5] it was 80 µM. The EC50 in [3] was over 60 µM; in the data set on Yellow fever virus, over 69 µM; with Coxsackievirus B2, 19 µM; in data set [6], 25 µM; in the data set on Poliovirus 1, over 80 µM. For the same compound, the outcome (in [7]; in the data set with Vaccinia virus; in data set [8]) was inactive.
On to `Clc1ccc(/N=N/C=C/N2CCCC2)cc1`, for which the CC50 at 96 h in data set [1] was 61 µM; in data set [2], 30 µM; in data set [4], over 100 µM; in data set [5], 22 µM. For the same compound, the EC50 in [3] is over 30 µM; in the data set on Yellow fever virus, 46 µM; in the data set on Coxsackievirus B2, 4 µM; in data set [6], over 22 µM; in the data set with Poliovirus 1, over 22 µM. The outcome (in data set [7]; in the data set on Vaccinia virus; in [8]) was inactive.
With `FC(F)(F)c1cc(/N=N/C=C2\CCCN2Cc2ccccc2)ccc1Cl`, the CC50 at 96 h in [1] amounted to 20 µM; in [2] it was 14 µM; in [4], 22 µM; in data set [5], 80 µM. Further, the EC50 in data set [3] is over 14 µM; in the data set with Yellow fever virus, over 22 µM; in the data set on Coxsackievirus B2 it was 30 µM; in data set [6], over 80 µM; in the data set with Poliovirus 1, over 80 µM. For the same compound, the result (in [7]; with Vaccinia virus; in [8]) was inactive.
`Cc1ccc(/N=N/C=C2\CCCN2Cc2ccccc2)cc1`: the CC50 at 96 h in [1] is 10 µM; in data set [2] it was 22 µM; in data set [4], 25 µM; in [5] it was 50 µM. For the same compound, the EC50 is over 22 µM in data set [3]; over 25 µM with Yellow fever virus; 8 µM in the data set on Coxsackievirus B2; over 50 µM in data set [6]; over 50 µM in the data set on Poliovirus 1. The result (in data set [7]; in the data set with Vaccinia virus; in [8]) was inactive.
Take `O=[N+]([O-])c1cc(/N=N\C2=C3CCCCN3CCC2)ccc1Cl`: the CC50 at 96 h in [1] is 33 µM; in data set [2], 18 µM; in data set [4] it was 10 µM; in data set [5] it was 100 µM. Besides, the EC50 in data set [3] was 18 µM; in the data set with Yellow fever virus, over 10 µM; in the data set with Coxsackievirus B2, 51 µM; in data set [6] it was 75 µM; in the data set on Poliovirus 1, over 100 µM. Also, the outcome (in data set [7]; with Vaccinia virus; in data set [8]) was inactive.
With `CN1CCC/C1=C\N=N\c1cccc(C(F)(F)F)c1`, the CC50 at 96 h was 49 µM in data set [1], 90 µM in data set [2], 50 µM in data set [4] and over 100 µM in data set [5]. Further, the concentration giving a half-maximal response (EC50) was 21 µM in data set [3]; over 50 µM with Yellow fever virus; over 100 µM in the data set with Coxsackievirus B2; over 100 µM in [6]; over 100 µM with Poliovirus 1. Further, the outcome (in data set [7]; in the data set on Vaccinia virus; in data set [8]) was inactive.
Take `CN1CCC/C1=C\N=N\c1ccc(Cl)cc1`: the CC50 at 96 h in [1] was over 100 µM; in data set [2] it was 85 µM; in [4] it was 55 µM; in data set [5] it was 92 µM. Also, the EC50 in data set [3] is 21 µM; in the data set on Yellow fever virus, over 55 µM; in the data set on Coxsackievirus B2, 24 µM; in [6], 20 µM; with Poliovirus 1 it was over 92 µM. The result (in [7]; with Vaccinia virus; in data set [8]) was inactive.
For `CN1C=C(/N=N/c2ccc(F)cc2)CCC1`, the CC50 at 96 h in [1] was at least 100 µM; in [2], 48 µM; in [4], 90 µM; in data set [5], 77 µM. The EC50 in data set [3] is over 48 µM; in the data set on Yellow fever virus it was over 90 µM; with Coxsackievirus B2, 53 µM; in data set [6] it was 30 µM; in the data set on Poliovirus 1, over 77 µM. For the same compound, the result (in data set [7]; with Vaccinia virus; in data set [8]) was inactive.
As to `Clc1ccc2c(/N=N/C3=C4CCCCN4CCC3)ccnc2c1`, the CC50 at 96 h was determined as 15 µM in data set [1], 40 µM in data set [2], 48 µM in data set [4] and 85 µM in data set [5]. For the same compound, the concentration for a half-maximal effect (EC50) in [3] is 5 µM; in the data set with Yellow fever virus, over 48 µM; in the data set with Coxsackievirus B2, 51 µM; in data set [6], over 85 µM; with Poliovirus 1, over 85 µM. Further, the result (in [7]; in the data set on Vaccinia virus; in data set [8]) was inactive.

As usually defined, the CC50 is the concentration at which the toxic effect on the cells reaches its halfway point. A word on the EC50: it is the concentration that produces a half-maximal response.
